MIN6 prolif-1: induces beta-cell replication in MIN6 cells; proliferation, % at 10 µM; actives 0.29% (n = 330,000); MIN6 cells proliferation, ATPlite luminescence, 48 h; cells starved in 0.2% serum; 100% = growth in 10% serum; AID 2380;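 active = compounds whose signal lies at least 3.5 SD above the mean of all wells on their plate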;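 also: 0% = DMSO-treated cells in low-serum medium and 100% = 10% serum control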
MC4R antag cAMP: antagonists of human melanocortin 4 receptor (MC4R). inhibition, % at 6.5 µM. MC4R-expressing cells, MTII-stimulated cAMP, LANCE TR-FRET. actives 0.48% (n = 360,000);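 active = inhibition above its plate's cutoff, the mean of tested wells on that plate plus 3 SD, cut at about 29% in these data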;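 also: 0% = Melanotan II alone and 100% = Melanotan II plus saturating MCL0020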
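Material: human MC4R-expressing U2OS cells. Probe or stimulus: Melanotan II challenge. Dosing: 6.5 µM single dose. Times: 30-min compound, 1-h challenge, 1-h detection, room temperature. Technique: TR-FRET with Eu-cAMP and labeled anti-cAMP, 671 nm. Replication: singlicate.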
TLR4 MyD88 comp: TLR4-MyD88 interaction inhibition in cells; HeLa CL3-4 TLR4/MyD88 BLA complementation, FRET ratio; inhibition, % at 8.4 µM; actives 0.18% (n = 200,000); AID 861; in the data active = inhibition above about 25%;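 also: 0% = vehicle and 100% = reference inhibitor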
MC4R ag barr: activates human MC4R beta-arrestin recruitment | AID 540308 | U2OS MC4R beta-arrestin complementation, luminescence; percent of melanotan II response, DMSO zero | activation, % at 8.9 µM | actives 0.98% (n = 360,000) | P32245;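 active = activation above a per-plate cutoff, the mean activation of sample wells on that plate plus 3 SD, cut at about 8% in these data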
TLR9-MyD88 inh: TLR9-MyD88 interaction inhibition; actives 0.21% (n = 340,000); CHO BLA complementation TLR9-MyD88, CCF4 FRET ratio; AID 504734; inhibition, % at 4.98 µM;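 active = inhibition above the mean over all tested compounds plus 3 SD, cut at about 21% in these data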;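 also: 0% = DMSO only wells and 100% = clavulanate BLA inhibitor control wells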
NOD2 RIPK2 PPI: NOD2-RIPK2 protein interaction inhibition; AID 624267; actives 0.38% (n = 360,000); CHO BLA complementation NOD2-RIPK2, CCF4 ratio; O43353; inhibition, % at 4.98 µM; in the data active = inhibition above about 21%;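 also: 0% = vehicle only and 100% = reference blocker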
MIN6 prolif-2: confirmation of inducers of beta-cell replication in MIN6 cells; shares compounds with MIN6 prolif-1; MIN6 beta-cell proliferation, ATPlite luminescence, 48 h; cells kept in 0.2% serum; scaled between 0.2% and 10% serum; proliferation increase, % at 50 µM; 920 tested, under 10 active; AID 463095;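 active = proliferation increase above 40% at any of the four tested concentrations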
Numbers without * were called inactive; . = no result shown. Most compounds without a hit are left out; they make up all but 2.1% or so of the library.

SMILES	MIN6 prolif-1	MC4R antag cAMP	TLR4 MyD88 comp	MC4R ag barr	TLR9-MyD88 inh	NOD2 RIPK2 PPI	MIN6 prolif-2
CC(=O)Nc1ccc(NC2=C(Cl)C(=O)c3ccccc3C2=O)cc1	-5	.	-39	.	.	.	.
CC1=NCC(C)c2c1[nH]c1ccccc21 (centres undefined)	7.0*	-3	13	2	9	0	-1
NC(=O)c1cc(S(=O)(=O)NCCc2ccc(S(N)(=O)=O)cc2)cs1	5.5*	12	.	2	-6	2	0
CN(C)c1cccc(NC(=O)C2Cc3c(-c4cccnc4)ccnc3O2)c1 (centres undefined)	.	4	.	-1	.	3	.
O=C(NNC(=O)C1CCCO1)c1ccc(Cl)cc1 (centres undefined)	8.5*	11	9	0	-8	-1	-2
COc1ccc(C(=O)N2CCCC2(C)C(=O)O)cc1C(F)(F)F (centres undefined)	.	12	.	0	.	0	.
Cc1nc(-c2ccccc2Cl)sc1C(=O)/C=C/N(C)C	-3	9	-22	0	-2	-1	.
C=CCOc1ccc(-c2nc3c(c(=O)[nH]c(=O)n3CCCC)n2C)cc1OC	12*	2	-6	1	-9	6	2
CN(Cc1cccs1)C(=O)COc1cccc2c1OC(C)(C)C2	9.9*	3	.	-2	-7	-1	-1
CCN1C(=O)c2cccc3c(S(=O)(=O)NCc4ccccc4)ccc1c23	-2	-7	.	-3	2	9	.
CN(Cc1ccccc1)/C(=N/O)c1cccc(Cl)c1	1	10	.	0	2	8	.
CCc1nc(CN2CCN(Cc3ccc(F)c(F)c3)C(CCO)C2)c(C)[nH]1 (centres undefined)	8.6*	2	-8	-2	-1	-12	-1
CN(C)S(=O)(=O)c1cc([N+](=O)[O-])ccc1N1CCCCCC1	12*	16	-9	0	-8	3	-4
CCn1c(SCC(=O)N=Nc2c(O)[nH]c3ccccc23)nc2ccccc21	0.0*	-9	-15	1	-12	-11	-6
CSc1sc(C(=O)N2CCCCC2)c(-c2cccs2)c1C#N	6.9*	2	.	-1	.	-17	-4
C=CC[C@H](CC(=O)N(CCO)Cc1ccccc1)C(=O)N[C@H](COC(=O)[C@@H](CC=C)Cc1ccc(F)cc1)Cc1c[nH]c2ccccc12	-6	23	.	0	2	4	.
CCN(CC(=O)Nc1c(F)cccc1F)C(=O)c1ccc(C#N)cc1	-3	15	.	-1	-4	-11	.
CN(c1nc2nonc2nc1NC1CC1)C1CCOC1 (centres undefined)	7.6*	16	-1	1	-9	-2	-1
COc1ccc(C(=O)N=C2SC3CS(=O)(=O)CC3N2c2ccc(N(C)C)cc2)cc1OC (centres undefined)	14*	10	.	1	-15	-5	3
C[C@@H](O)C1NC(=O)[C@H](CCCCN)NC(=O)c2cc([N+](=O)[O-])cc(F)c2NCCCC[C@@H](C(N)=O)NC1=O (some centres undefined)	9.7*	3	8	-1	-6	5	-3
Clc1ccc(Nc2nc3ccccc3n3nnnc23)cc1	1	3	-6	6	-1	2	.
Nc1cc(=O)[nH]c(SCC(=O)c2ccc(F)cc2)n1	8.3*	-5	.	-2	-12	3	0
COc1ccc(OC)c(/C=N/NC(=O)CSc2cc(C)nc3c(OC)cccc23)c1	10*	-9	-6	-1	.	-10	-1
CCn1c(-c2ccccc2)c[nH]c1=S	-4	1	2	0	8	-17	.
C=CCn1c(-c2cccc(OC)c2)nc2nc3ccccc3nc21	9.1*	2	-10	0	-8	-14	-3
Cc1cc(C(=O)CSc2nnc(-c3ccccc3)n2-c2ccccc2)c(C)n1-c1ncn[nH]1	6.9*	7	-12	1	6	5	-4
Cc1sc2nc(SCC(=O)N3CCOCC3)[nH]c(=O)c2c1-c1ccccc1	-1	2	.	-2	-1	-6	.

Screening results: PubChem, several laboratories
